# Results published in ChEMBL document CHEMBL1148431, “Structure-activity relationships of novel potent MurF inhibitors” (Bioorg Med Chem Lett, 2004).
# Target: T1, UDP-N-acetylmuramoylalanine-D-glutamyl-lysine-D-alanyl-D-alanine ligase (Streptococcus pneumoniae R6, UniProt Q8DNV6)
# T1 sequence (Q8DNV6 whole entry): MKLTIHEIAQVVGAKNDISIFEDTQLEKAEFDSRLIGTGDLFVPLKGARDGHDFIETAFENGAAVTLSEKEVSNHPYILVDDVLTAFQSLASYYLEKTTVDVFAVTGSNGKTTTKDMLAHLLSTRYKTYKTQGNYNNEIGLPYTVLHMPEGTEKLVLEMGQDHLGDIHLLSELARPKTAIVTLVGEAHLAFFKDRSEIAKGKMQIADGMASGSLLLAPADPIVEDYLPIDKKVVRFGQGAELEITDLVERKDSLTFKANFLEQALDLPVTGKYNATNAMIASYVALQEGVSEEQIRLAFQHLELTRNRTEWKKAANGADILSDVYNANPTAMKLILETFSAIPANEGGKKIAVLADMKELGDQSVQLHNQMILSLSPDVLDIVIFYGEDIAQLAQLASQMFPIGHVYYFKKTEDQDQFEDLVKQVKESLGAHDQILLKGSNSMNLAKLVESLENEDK
# Assay: Antibacterial activity against UDP-MurNAc-pentapeptide synthetase from Streptococcus pneumoniae.
# Outline: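 Activity was read as radiolabeled free phosphate released. IC50 was read graphically from four-point concentration plots spanning it. Each point is the mean of at least two determinations, and each IC50 the mean of at least two independent plots.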
row,SMILES,IC50
1,CCN(CC)S(=O)(=O)c1ccc(Cl)c(C(=O)Nc2sc3c(c2CN)CCC3)c1,> 100 µM
2,N#Cc1c(NC(=O)c2cc(S(=O)(=O)N3CCOCC3)ccc2Cl)sc2c1CCCC2,1.7 µM
3,CCN(CC)S(=O)(=O)c1ccc(Cl)c(CNc2sc3c(c2C#N)CCC3)c1,> 100 µM
4,N#Cc1c(NC(=O)c2cc(S(=O)(=O)N3CCOCC3)ccc2Cl)sc2c1CCC2,9 µM
5,N#Cc1c(NC(=O)c2cc(S(=O)(=O)N3CCOCC3)c(Cl)cc2Cl)sc2c1CCCC2,1 µM
6,CN(C)CCCNS(=O)(=O)c1ccc(Cl)c(C(=O)Nc2sc3c(c2C#N)CCC3)c1,> 100 µM
7,CCOC(=O)c1c(NC(=O)c2cc(S(=O)(=O)N(CC)CC)ccc2Cl)sc2c1CCC2,> 100 µM
8,N#Cc1c(NC(=O)c2cc(S(=O)(=O)N3CCOCC3)c(F)cc2Cl)sc2c1CCC2,6.4 µM
9,CCN(CC)S(=O)(=O)c1ccc(Cl)c(C(=O)Nc2sc3c(c2C#N)CCC3)c1,8 µM
10,N#Cc1c(NC(=O)c2cc(S(=O)(=O)N3CCOCC3)c(Cl)cc2Cl)sc2c1CCC(c1ccccc1)C2 (centres undefined),0.07 µM
11,N#Cc1c(NC(=O)c2cc(S(=O)(=O)N3CCOCC3)c(NCCCO)cc2Cl)sc2c1CCC2,> 100 µM
12,CNc1cc(Cl)c(C(=O)Nc2sc3c(c2C#N)CCC3)cc1S(=O)(=O)N1CCOCC1,62 µM
13,N#Cc1c(NC(=O)c2cc(S(=O)(=O)Nc3ccccc3)ccc2Cl)sc2c1CCC2,26 µM
14,CN(C)CCCNc1ccc(S(=O)(=O)N2CCOCC2)cc1C(=O)Nc1sc2c(c1C#N)CCC2,74 µM
15,CCN(CC)S(=O)(=O)c1ccc(Cl)c(C(=O)Nc2sc3c(c2C#N)CCCCC3)c1,3.4 µM
16,CCN(CC)S(=O)(=O)c1ccc(Cl)c(C(=O)N(C)c2sc3c(c2C#N)CCC3)c1,> 100 µM
17,CCN(CC)S(=O)(=O)c1ccc(Cl)c(C(=O)Nc2sc3c(c2C#N)CCCC3)c1,1.4 µM

row,SMILES,IC50
1,CC(COc1ccc(S(=O)(=O)N2CCOCC2)cc1C(=O)Nc1sc2c(c1C#N)CCC2)c1ccccc1 (centres undefined),> 100 µM
2,CCN(CC)S(=O)(=O)c1ccc(Cl)c(C(=O)Nc2sc3c(c2C(N)=O)CCC3)c1,66 µM
3,CCN(CC)S(=O)(=O)c1ccc(Cl)c(C(=O)Nc2sc3c(c2CNC(C)=O)CCC3)c1,> 100 µM
4,CCOC(=O)C1CCc2c(sc(NC(=O)c3cc(S(=O)(=O)N(CC)CC)ccc3Cl)c2C#N)C1 (centres undefined),6 µM
5,CCN(CC)S(=O)(=O)c1cc(C(=O)Nc2sc3c(c2C#N)CCC3)c(Cl)cc1Cl,5.2 µM
6,CNS(=O)(=O)c1ccc(Cl)c(C(=O)Nc2sc3c(c2C#N)CCC3)c1,15 µM
7,CN(C)CCCNc1cc(Cl)c(C(=O)Nc2sc3c(c2C#N)CCC3)cc1S(=O)(=O)N1CCOCC1,> 100 µM
8,N#Cc1c(NC(=O)c2cc(S(=O)(=O)N3CCOCC3)c(Cl)cc2Cl)sc2c1CCC(c1ccc(O)cc1)C2 (centres undefined),0.022 µM
9,CCN(CC)S(=O)(=O)c1ccc(Cl)c(C(=O)Nc2sc3c(c2C#N)CCC(c2ccc(O)cc2)C3)c1 (centres undefined),0.054 µM
10,N#Cc1c(NC(=O)c2cc(S(=O)(=O)N3CCOCC3)ccc2Br)sc2c1CCC2,4.2 µM
11,CCN(CC)S(=O)(=O)c1ccc(Cl)c(C(C)Nc2sc3c(c2C#N)CCC3)c1 (centres undefined),> 100 µM
12,CCOc1ccc(S(=O)(=O)N2CCOCC2)cc1C(=O)Nc1sc2c(c1C#N)CCC2,> 100 µM
13,CN(C)c1ccc(S(=O)(=O)N2CCOCC2)cc1C(=O)Nc1sc2c(c1C#N)CCC2,> 100 µM
14,N#Cc1c(NC(=O)c2cc(S(=O)(=O)N3CCOCC3)c(Cl)cc2Cl)sc2c1CCC2,0.3 µM
15,N#Cc1c(NC(=O)c2cccc(S(=O)(=O)N3CCOCC3)c2)sc2c1CCC2,> 100 µM
16,N#Cc1c(NC(=O)c2cc(S(=O)(=O)N3CCOCC3)ccc2Cl)sc2c1CCCCC2,4.2 µM
17,CCN(CC)S(=O)(=O)c1cc(C(=O)Nc2sc3c(c2C#N)CCC(c2ccc(O)cc2)C3)c(Cl)cc1Cl (centres undefined),0.067 µM
